Results: ChEMBL document CHEMBL1157660, “Synthesis and biological evaluation of 2',5'-dimethoxychalcone derivatives as microtubule-targeted anticancer agents” (Bioorg Med Chem, 2010)
pIC50: −log10 of the molar value. Calls of active or inactive are those of the source. No cut-off for these calls is given here.

Experiments:
[1] = Cytotoxicity against human NTUB1 cells after 72 hrs by MTT assay; format: functional, cell-based; conditions: NTUB1, 72 h
Outline: (§1)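 MTT assay: 1800 cells/well plated, overnight at 37 °C, then graded concentrations for 72 h at 37 °C. MTT added for 3 h, plates centrifuged, formazan dissolved in DMSO, absorbance read at 540 nm. Viability as percent of control; IC50 by median-effect analysis, mean ± SD. Cells grown in RPMI 1640 with 10% FBS.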

PC-3 [2] = test: Cytotoxicity against human PC3 cells after 72 hrs by MTT assay; format: functional, cell-based; conditions: PC-3, 72 h; outline: as §1
NTUB1 [3] = test: Inhibition of alpha-tubulin assembly in human NTUB1 cells at 10 nM after 24 hrs by DAPI staining-based microscopic analysis; format: cell-based
Outline: (§2)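 NTUB1 cells seeded on serum-coated coverslips (10⁵ cells/well), incubated overnight, then treated 24 h. Fixed in 2% formaldehyde/PBS 20 min and permeabilized in cold methanol 3 min. Stained overnight with anti-α-tubulin primary, then rhodamine goat anti-rabbit secondary with 1 µg/mL DAPI for 1 h at room temperature. Mounted in 80% glycerol/PBS and examined by fluorescence microscopy; untreated medium control.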

NTUB1 [4] = test: Antimitotic activity in human NTUB1 cells assessed as accumulation of mitotic arrest cells at 10 nM after 24 hrs by DAPI staining-based microscopic analysis; format: functional, cell-based; outline: as §2
NTUB1 [5] = test: Antimitotic activity in human NTUB1 cells assessed as appearance of rounded and dead cells at 10 nM after 24 hrs; format: functional, cell-based
Outline: (§3)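 NTUB1 cells at 7×10^5 cells per 10 cm dish, treated 24 h; medium-only control. Cell rounding and death scored by light-microscopic morphology.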

[6] = Cell cycle arrest in human NTUB1 cells assessed as accumulation at G2/M phase at 1 uM after 24 hrs by propidium iodide staining-based FACS analysis; format: functional
Outline: (§4)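 Cells (6×10^5 plated) treated 24 h; 20 µM cisplatin as reference, medium-only control. Harvested by trypsinization, PBS-washed, fixed overnight in ice-cold methanol at −20 °C. Stained 30 min at room temperature in PBS with 50 µg/mL propidium iodide plus 50 µg/mL RNase A. DNA content by FACScan flow cytometry; sub-G1 taken as apoptosis. Representative of three independent experiments.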

[7] = Cell cycle arrest in human NTUB1 cells assessed as accumulation at S phase at 1 uM after 24 hrs by propidium iodide staining-based FACS analysis; format: functional; outline: as §4
[8] = Cell cycle arrest in human NTUB1 cells assessed as accumulation at G1 phase at 1 uM after 24 hrs by propidium iodide staining-based FACS analysis; format: functional; outline: as §4
[9] = Cell cycle arrest in human NTUB1 cells assessed as accumulation at sub-G1 phase at 1 uM after 24 hrs by propidium iodide staining-based FACS analysis; format: functional; outline: as §4
[10] = Cell cycle arrest in human NTUB1 cells assessed as accumulation at G2/M phase at 3 uM after 24 hrs by propidium iodide staining-based FACS analysis; format: functional; outline: as §4
[11] = Cell cycle arrest in human NTUB1 cells assessed as accumulation at S phase at 3 uM after 24 hrs by propidium iodide staining-based FACS analysis; format: functional; outline: as §4
[12] = Cell cycle arrest in human NTUB1 cells assessed as accumulation at G1 phase at 3 uM after 24 hrs by propidium iodide staining-based FACS analysis; format: functional; outline: as §4
[13] = Cell cycle arrest in human NTUB1 cells assessed as accumulation at sub-G1 phase at 3 uM after 24 hrs by propidium iodide staining-based FACS analysis; format: functional; outline: as §4
PC-3 [14] = test: Cell cycle arrest in human PC3 cells assessed as accumulation at G2/M phase at 1 uM after 24 hrs by propidium iodide staining-based FACS analysis; format: functional; outline: as §4
PC-3 [15] = test: Cell cycle arrest in human PC3 cells assessed as accumulation at S phase at 1 uM after 24 hrs by propidium iodide staining-based FACS analysis; format: functional; outline: as §4
PC-3 [16] = test: Cell cycle arrest in human PC3 cells assessed as accumulation at G1 phase at 1 uM after 24 hrs by propidium iodide staining-based FACS analysis; format: functional; outline: as §4
PC-3 [17] = test: Cell cycle arrest in human PC3 cells assessed as accumulation at sub-G1 phase at 1 uM after 24 hrs by propidium iodide staining-based FACS analysis; format: functional; outline: as §4
PC-3 [18] = test: Cell cycle arrest in human PC3 cells assessed as accumulation at G2/M phase at 3 uM after 24 hrs by propidium iodide staining-based FACS analysis; format: functional; outline: as §4
PC-3 [19] = test: Cell cycle arrest in human PC3 cells assessed as accumulation at S phase at 3 uM after 24 hrs by propidium iodide staining-based FACS analysis; format: functional; outline: as §4
PC-3 [20] = test: Cell cycle arrest in human PC3 cells assessed as accumulation at G1 phase at 3 uM after 24 hrs by propidium iodide staining-based FACS analysis; format: functional; outline: as §4
PC-3 [21] = test: Cell cycle arrest in human PC3 cells assessed as accumulation at sub-G1 phase at 3 uM after 24 hrs by propidium iodide staining-based FACS analysis; format: functional; outline: as §4
NTUB1 [22] = test: Inhibition of alpha-tubulin assembly in human NTUB1 cells at 0.3 to 1 uM after 24 hrs by DAPI staining-based microscopic analysis; format: cell-based; outline: as §2
NTUB1 [23] = test: Stabilization GDP-bound alpha-tubulin in human NTUB1 cells assessed as microtubule disassembly at 50 to 100 uM after 6 hrs by Western blot analysis; format: cell-based
Outline: (§5)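 NTUB1 cells (1×10^6 per dish) treated 6 h; 500 nM paclitaxel reference. Lysed in Tris-HCl pH 6.8 buffer with MgCl2, EGTA, 0.5% NP-40 and protease/phosphatase inhibitors. Centrifuged 15,000g, 10 min, 4 °C to separate soluble (supernatant) from polymerized (pellet) tubulin. Fractions run on 10% SDS-PAGE and immunoblotted for α-tubulin, β-actin as control, chemiluminescent detection.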

NTUB1 [24] = test: Stabilization GDP-bound alpha-tubulin in human NTUB1 cells assessed as microtubule disassembly at 10 uM after 6 hrs by Western blot analysis; format: cell-based; outline: as §5
NTUB1 [25] = test: Stabilization GDP-bound alpha-tubulin in human NTUB1 cells assessed as microtubule disassembly at 500 nM after 6 hrs by Western blot analysis; format: cell-based; outline: as §5
NTUB1 [26] = test: Inhibition of alpha-tubulin assembly in human NTUB1 cells at 10 to 100 uM after 6 hrs by Western blot analysis; format: cell-based; outline: as §5
NTUB1 [27] = test: Antimitotic activity in human NTUB1 cells assessed as accumulation of mitotic arrest cells at 0.3 to 1 uM after 24 hrs by DAPI staining-based microscopic analysis; format: functional, cell-based; outline: as §2
NTUB1 [28] = test: Antimitotic activity in human NTUB1 cells assessed as appearance of rounded and dead cells at 0.3 to 3 uM after 24 hrs; format: functional, cell-based; outline: as §3

Structure (SMILES): CCNC(=O)c1ccc(/C=C/C(=O)c2cc(OC)ccc2OC)cc1
- pIC50 [1]: 5.42
- pIC50 (PC-3 [2]): 5.38

Structure (SMILES): COC(=O)c1ccc(/C=C/C(=O)c2cc(OC)ccc2OC)cc1
- pIC50 [1]: 5.45
- pIC50 (PC-3 [2]): 5.31

Structure (SMILES): COc1ccc(OC)c(C(=O)/C=C/c2ccc(C(=O)O)s2)c1
- pIC50 [1]: < 4.30

Structure (SMILES): CCCOC(=O)c1ccc(/C=C/C(=O)c2cc(OC)ccc2OC)cc1
- pIC50 [1]: 5.22
- pIC50 (PC-3 [2]): 4.57

Structure (SMILES): CC(=O)O[C@H]1C(=O)[C@@]2(C)[C@H]([C@H](OC(=O)c3ccccc3)[C@]3(O)C[C@H](OC(=O)[C@H](O)[C@@H](NC(=O)c4ccccc4)c4ccccc4)C(C)=C1C3(C)C)[C@]1(OC(C)=O)CO[C@@H]1C[C@@H]2O
- inhibition (NTUB1 [3]): inactive
- Activity (NTUB1 [4]): Active
- Activity (NTUB1 [5]): Active

Structure (SMILES): COc1ccc(OC)c(C(=O)/C=C/c2ccc(C(=O)O)cc2)c1
- pIC50 [1]: 5.24
- pIC50 (PC-3 [2]): 5.14

Structure (SMILES): COc1ccc(OC)c(C(=O)/C=C/c2ccc(C(=O)N(C)CCO)cc2)c1
- pIC50 [1]: 5.35
- pIC50 (PC-3 [2]): 5.24

Structure (SMILES): COc1ccc(OC)c(C(=O)/C=C/c2ccc(C(=O)NC3CCCCC3)cc2)c1
- pIC50 [1]: 5.65
- pIC50 (PC-3 [2]): 5.20

Structure (SMILES): COc1ccc(OC)c(C(/C=C/c2ccc(C(=O)NC3CC3)cc2)=N/C2CC2)c1
- pIC50 [1]: 5.45
- pIC50 (PC-3 [2]): 5.37

Structure (SMILES): CCN(CC)C(=O)c1ccc(/C=C/C(=O)c2cc(OC)ccc2OC)cc1
- pIC50 [1]: 5.57
- pIC50 (PC-3 [2]): 5.42

Structure (SMILES): COc1ccc(OC)c(C(=O)/C=C/c2ccc(C(=O)OCC=C(C)C)cc2)c1
- pIC50 [1]: 4.87
- pIC50 (PC-3 [2]): < 4.30

Structure (SMILES): COc1ccc(OC)c(C(=O)/C=C/c2ccc(C(=O)NC(C)C)cc2)c1
- pIC50 [1]: 5.71
- pIC50 (PC-3 [2]): 5.80
- Activity [6]: 22.6%
- Activity [7]: 27.2%
- Activity [8]: 44.9%
- Activity [9]: 1.84%
- Activity [10]: 24.2%
- Activity [11]: 21.2%
- Activity [12]: 22.3%
- Activity [13]: 30.3%
- Activity (PC-3 [14]): 19.22%
- Activity (PC-3 [15]): 25.83%
- Activity (PC-3 [16]): 38.85%
- Activity (PC-3 [17]): 9.25%
- Activity (PC-3 [18]): 25.43%
- Activity (PC-3 [19]): 16.09%
- Activity (PC-3 [20]): 36.73%
- Activity (PC-3 [21]): 14.26%

Structure (SMILES): COc1ccc(OC)c(C(=O)/C=C/c2ccc(C(=O)OCc3ccccc3)cc2)c1
- pIC50 [1]: 4.88
- pIC50 (PC-3 [2]): 4.75

Structure (SMILES): CCOC(=O)c1ccc(/C=C/C(=O)c2cc(OC)ccc2OC)cc1
- pIC50 [1]: 5.35
- pIC50 (PC-3 [2]): 5.24

Structure (SMILES): CCCNC(=O)c1ccc(/C=C/C(=O)c2cc(OC)ccc2OC)cc1
- pIC50 [1]: 5.65
- pIC50 (PC-3 [2]): 5.82

Structure (SMILES): COc1ccc(OC)c(C(=O)/C=C/c2ccc(C(=O)N3CCCC3)cc2)c1
- pIC50 [1]: 5.90
- pIC50 (PC-3 [2]): 6.28
- Activity [6]: 20.4%
- Activity [7]: 28.8%
- Activity [8]: 46.6%
- Activity [9]: 2.16%
- Activity [10]: 18.3%
- Activity [11]: 11.3%
- Activity [12]: 7.03%
- Activity [13]: 61%
- Activity (PC-3 [14]): 14.02%
- Activity (PC-3 [15]): 25.28%
- Activity (PC-3 [16]): 45.81%
- Activity (PC-3 [17]): 7.8%
- Activity (PC-3 [18]): 27.69%
- Activity (PC-3 [19]): 21.83%
- Activity (PC-3 [20]): 18.44%
- Activity (PC-3 [21]): 24.45%
- inhibition (NTUB1 [22]): Active
- Activity (NTUB1 [23]): Dose-dependent effect
- Activity (NTUB1 [24]): inactive
- Activity (NTUB1 [25]): Active
- inhibition (NTUB1 [26]): inactive
- Activity (NTUB1 [27]): Active
- Activity (NTUB1 [28]): Active

Structure (SMILES): COc1ccc(OC)c(C(=O)/C=C/c2ccc(C(=O)N(C)C)cc2)c1
- pIC50 [1]: 5.41
- pIC50 (PC-3 [2]): 5.34

Structure (SMILES): CNC(=O)c1ccc(/C=C/C(=O)c2cc(OC)ccc2OC)cc1
- pIC50 [1]: 5.66
- pIC50 (PC-3 [2]): 5.67

Structure (SMILES): COc1ccc(OC)c(C(=O)/C=C/c2ccc(C(=O)OC(C)C)cc2)c1
- pIC50 [1]: 5.35
- pIC50 (PC-3 [2]): 5.17
